Data on 42 compounds can be found in ChEMBL document CHEMBL1140721, “Development of potent purine-derived nitrile inhibitors of the trypanosomal protease TbcatB” (J Med Chem, 2008).

One assay relates to Trypanosoma brucei. The assay is described as follows: Antitrypanosomal activity against Trypanosoma brucei. The assay is classed as functional, organism-based. Summed up: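 Culture-adapted bloodstream T. brucei grown in HMI-9 with pen/strep, 10% heat-inactivated FBS and 10% Serum Plus at 37 °C, 5% CO2, diluted to 1 × 10^4 cells/mL. Inhibitor added from DMSO, 48 h at 37 °C, then 1 h room-temperature equilibration. Cell Titer Glo luminescence read after 8 min. Quadruplicate. IC50 by curve fitting. Values shift up to 10-fold with FBS lot.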

For another assay, the target named is Cathepsin B (Homo sapiens, UniProt P07858). The assay is described as follows: Inhibition of human liver cathepsin B. Summed up:
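Human liver enzyme at 0.56 ng/mL final in sodium acetate pH 5.5 buffer with 4 mM DTT, 0.01% Triton X-100, 0.5 mM EDTA. 20 min room-temperature preincubation with inhibitor, then Z-Arg-Arg-AMC (10 µM final). Quadruplicate. Sigmoidal IC50 fit.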

Another assay deals with Procathepsin L (Homo sapiens, UniProt P07711). The assay is described as follows: Inhibition of human liver cathepsin L. The method, boiled down: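 Inhibitor preincubated 20 min at room temperature before Z-Phe-Arg-AMC (10 µM final). Initial rate from fluorescence (ex 350/em 460 nm) over 10 min. Quadruplicate. Sigmoidal IC50 fit.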
Sequence of Procathepsin L (P07711 whole entry): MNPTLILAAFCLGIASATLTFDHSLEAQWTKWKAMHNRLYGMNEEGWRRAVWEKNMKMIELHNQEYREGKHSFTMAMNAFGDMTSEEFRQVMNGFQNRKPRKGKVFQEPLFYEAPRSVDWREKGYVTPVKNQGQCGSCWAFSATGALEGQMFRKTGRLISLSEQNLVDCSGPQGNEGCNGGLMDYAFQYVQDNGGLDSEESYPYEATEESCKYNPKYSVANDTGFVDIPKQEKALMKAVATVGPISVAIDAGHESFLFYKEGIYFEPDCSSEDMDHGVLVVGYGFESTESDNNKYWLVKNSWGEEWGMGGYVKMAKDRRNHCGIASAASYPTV
Assay [1] concerns the target T1, Cathepsin B-like cysteine protease (Trypanosoma brucei, UniProt Q6R7Z5).
T1 sequence (Q6R7Z5 whole entry): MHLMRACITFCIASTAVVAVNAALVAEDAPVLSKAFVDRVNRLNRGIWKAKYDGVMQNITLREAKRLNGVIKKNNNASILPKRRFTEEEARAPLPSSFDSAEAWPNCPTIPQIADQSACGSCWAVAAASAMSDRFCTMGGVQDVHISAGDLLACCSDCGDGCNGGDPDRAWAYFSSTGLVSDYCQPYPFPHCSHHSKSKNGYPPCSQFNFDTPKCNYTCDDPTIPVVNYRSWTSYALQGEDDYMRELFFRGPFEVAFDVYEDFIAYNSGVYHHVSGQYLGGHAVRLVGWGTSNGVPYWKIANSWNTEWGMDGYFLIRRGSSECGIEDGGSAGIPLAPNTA
In words: Inhibition of Trypanosoma brucei cathepsin B-like cysteine protease. Summed up: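 Recombinant TbcatB zymogen expressed in Pichia pastoris, purified by HIC and anion exchange, titrated with CA074; 35 nM final. Inhibitor preincubated 20 min at room temperature, then Z-Phe-Arg-AMC (10 µM final). Initial rate from fluorescence (ex 350/em 460 nm) over 10 min. Triplicate. Sigmoidal IC50 fit.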

For the compound `N#Cc1nc(NCc2ccc(Br)cc2)c2ncn(CCCc3ccccc3)c2n1`, the IC50 was 0.42 µM with Trypanosoma brucei, more than 30 µM against Cathepsin B, more than 30 µM at Procathepsin L and more than 25 µM in assay [1].
In the assay on Trypanosoma brucei, `N#Cc1nc(NCc2ccccc2)c2ncn(CC3CCCCO3)c2n1` (stereo not given) yielded a 50% effective concentration (EC50) of 0.24 µM. Also, the half-maximal inhibitory concentration (IC50) is more than 30 µM against Cathepsin B, 10.8 µM against Procathepsin L and 11 µM in assay [1].
Consider `CCCCn1cnc2c(NCc3ccccc3)nc(C#N)nc21`, for which the half-maximal inhibitory concentration (IC50) was 1.7 µM in the assay on Trypanosoma brucei, more than 30 µM against Cathepsin B, 4.38 µM at Procathepsin L and 14 µM in assay [1].
As for `N#Cc1nc(NCc2ccccc2)c2ncn(CCCO)c2n1`, the EC50 in the assay with Trypanosoma brucei is 2.9 µM. The 50% inhibitory concentration (IC50) against Procathepsin L came out at 2.27 µM; in assay [1], 12 µM.
Consider `CCCCn1cnc2c(NCc3ccc(Cl)cc3)nc(C#N)nc21`, for which the IC50 in the assay on Trypanosoma brucei was 0.85 µM; at Cathepsin B it was more than 30 µM; on Procathepsin L, 5.06 µM; in assay [1], 10 µM.
For `N#Cc1nc(NCc2ccc(Cl)cc2)c2ncn(CCCCO)c2n1`, the figures for the IC50 (in the assay with Trypanosoma brucei; against Procathepsin L; in assay [1]) were 0.6 µM, 4.15 µM and 4.8 µM, respectively.
With `Cc1cccc(CNc2nc(C#N)nc3c2ncn3C2CCCC2)c1`, the half-inhibitory concentration (IC50) in the assay with Trypanosoma brucei was 1.1 µM; on Cathepsin B, more than 30 µM; on Procathepsin L it was 10.5 µM; in assay [1], more than 25 µM.
The matching figures for `CCCCn1cnc2c(NCc3ccc(Cl)c(Cl)c3)nc(C#N)nc21`: 0.18 µM, more than 30 µM, 1.82 µM and 4.1 µM.
On to `CCCCn1cnc2c(NCc3ccc(C)cc3)nc(C#N)nc21`, for which, in the assay on Trypanosoma brucei, the midpoint of the response, the EC50, lay at 0.55 µM. Besides, the concentration for half-maximal inhibition (IC50) against Cathepsin B is more than 30 µM; on Procathepsin L, 5.86 µM; in assay [1], more than 25 µM.
With `CCCCCCNc1nc(C#N)nc2c1ncn2CC1CCCCC1`, the IC50 is 3.6 µM in the assay on Trypanosoma brucei, more than 30 µM against Cathepsin B, more than 30 µM at Procathepsin L and more than 25 µM in assay [1].
Consider `COc1ccc(CNc2nc(C#N)nc3c2ncn3C2CCCC2)cc1`, for which the IC50 in the assay on Trypanosoma brucei was 0.8 µM; at Cathepsin B it was more than 30 µM; on Procathepsin L, 4 µM; in assay [1], 7 µM.
For the compound `CCC(C)CNc1nc(C#N)nc2c1ncn2C1CCCC1` (stereo not given), the 50% inhibitory concentration (IC50) with Trypanosoma brucei is 1.1 µM; on Cathepsin B it was more than 30 µM; at Procathepsin L, 2.38 µM; in assay [1] it was 14 µM.
In the case of `N#Cc1nc(NCc2ccc(Cl)cc2)c2ncn(Cc3ccccc3)c2n1`, the IC50 with Trypanosoma brucei is 1.5 µM; on Cathepsin B it was more than 30 µM; at Procathepsin L, more than 30 µM; in assay [1], more than 25 µM.
With `CCCn1cnc2c(NC3CCCCC3)nc(C#N)nc21`, the IC50 in the assay with Trypanosoma brucei was found to be 12 µM; against Cathepsin B, 19 µM; against Procathepsin L it was 2.53 µM; in assay [1] it was 8.3 µM.
Turning to `N#Cc1nc(NC2CCCCC2)c2ncn(Cc3ccccc3)c2n1`, the IC50 in the assay with Trypanosoma brucei came to 0.33 µM; on Cathepsin B, 17.7 µM; at Procathepsin L it was 3.79 µM; in assay [1] it was 2.3 µM.
Compound `N#Cc1nc(NCc2ccc(Cl)c(Cl)c2)c2ncn(Cc3ccccc3)c2n1` registered an EC50 in the assay on Trypanosoma brucei of 0.26 µM. Also, the IC50 against Cathepsin B was more than 30 µM; on Procathepsin L, 14.9 µM; in assay [1] it was 15 µM.
In turn, `Cc1ccc(CNc2nc(C#N)nc3c2ncn3CCCO)cc1` came in with an EC50 with Trypanosoma brucei of 0.9 µM. For the same compound, the concentration for half-maximal inhibition (IC50) against Cathepsin B was 7.69 µM; on Procathepsin L, 1.17 µM; in assay [1] it was 4.2 µM.
Consider `COc1ccc(CNc2nc(C#N)nc3c2ncn3Cc2ccccc2)cc1`, for which the response in the assay with Trypanosoma brucei was half-maximal at 1 µM (EC50). The IC50 on Cathepsin B is more than 30 µM; at Procathepsin L, 8.05 µM; in assay [1], 4.5 µM.
Consider `N#Cc1nc(NCc2ccc(F)cc2)c2ncn(Cc3ccccc3)c2n1`, for which the IC50 in the assay on Trypanosoma brucei is 0.9 µM; on Cathepsin B, more than 30 µM; at Procathepsin L, 13.5 µM; in assay [1] it was 3.3 µM.
As for `N#Cc1nc(NCc2ccc(Cl)c(Cl)c2)c2ncn(CCCCCO)c2n1`, the 50% inhibitory concentration (IC50) in the assay on Trypanosoma brucei was 0.06 µM; at Cathepsin B, more than 30 µM; at Procathepsin L, 0.8 µM; in assay [1], 0.93 µM.
Take `N#Cc1nc(NCc2ccc(Cl)c(Cl)c2)c2ncn(CC(O)CO)c2n1` (stereo not given): the IC50 in the assay with Trypanosoma brucei is 0.45 µM; against Cathepsin B, more than 30 µM; against Procathepsin L it was 0.42 µM; in assay [1], 1.2 µM.
In the case of `N#Cc1nc(NC2CCCCC2)c2ncn(C3CCCCC3)c2n1`, the IC50 came out at 1.4 µM in the assay with Trypanosoma brucei, 23.6 µM on Cathepsin B, 3.3 µM at Procathepsin L and 8.3 µM in assay [1].
The like results for `N#Cc1nc(NCc2ccccc2)c2ncn(Cc3cccc(C(F)(F)F)c3)c2n1` were, in that order, 0.26 µM, more than 30 µM, more than 30 µM and 2.8 µM.
The matching figures for `Cc1cccc(CNc2nc(C#N)nc3c2ncn3CC2CCCCC2)c1`: 2.2 µM, more than 30 µM, more than 30 µM and more than 25 µM.
Regarding `CCCCn1cnc2c(NCc3ccc(OC)cc3)nc(C#N)nc21`, in the assay on Trypanosoma brucei, a half-maximal effect (EC50) was put at 0.39 µM. Also, the half-maximal inhibitory concentration (IC50) at Cathepsin B was more than 30 µM; against Procathepsin L it was 2.28 µM; in assay [1], 6 µM.
As to `CC(Nc1nc(C#N)nc2c1ncn2C1CCCC1)c1ccccc1` (stereo not given), the IC50 with Trypanosoma brucei is 3.4 µM; at Cathepsin B, more than 30 µM; against Procathepsin L, 11.8 µM; in assay [1] it was more than 25 µM.
`Cc1ccc(CNc2nc(C#N)nc3c2ncn3Cc2ccccc2)cc1`: the EC50 with Trypanosoma brucei was determined as 0.56 µM. Moreover, the values for the half-maximal inhibitory concentration (IC50) (at Cathepsin B; on Procathepsin L; in assay [1]) were more than 30 µM, 12.9 µM and more than 25 µM, respectively.
Take `CCCCCCNc1nc(C#N)nc2c1ncn2Cc1ccccc1`: the IC50 in the assay with Trypanosoma brucei is 0.7 µM; against Cathepsin B, more than 30 µM; at Procathepsin L it was more than 30 µM; in assay [1], more than 25 µM.
`Cc1cccc(CNc2nc(C#N)nc3c2ncn3Cc2ccccc2)c1`: the half-inhibitory concentration (IC50) in the assay with Trypanosoma brucei was 0.48 µM; at Cathepsin B, more than 30 µM; against Procathepsin L it was 10.5 µM; in assay [1] it was 3.3 µM.
The like results for `N#Cc1nc(NCc2ccccc2)c2ncn(Cc3ccccc3)c2n1` were, in that order, 2 µM, more than 30 µM, 12.2 µM and 6 µM.
As for `CCCCn1cnc2c(NCc3cccc(C)c3)nc(C#N)nc21`, the IC50 in the assay on Trypanosoma brucei was 0.27 µM; against Cathepsin B, more than 30 µM; at Procathepsin L it was 3.91 µM; in assay [1], 11 µM.
`COCCCn1cnc2c(NCc3ccc(Cl)c(Cl)c3)nc(C#N)nc21`: the concentration for half-maximal inhibition (IC50) with Trypanosoma brucei was 0.15 µM; against Cathepsin B, more than 30 µM; on Procathepsin L it was 0.78 µM; in assay [1], 2.5 µM.
The like results for `CCCCCCNc1nc(C#N)nc2c1ncn2C1CCCC1` were, in that order, 1.5 µM, more than 30 µM, 28.4 µM and more than 25 µM.
The matching figures for `N#Cc1nc(NCc2ccccc2)c2ncn(C3CCCC3)c2n1`: 1.7 µM, more than 30 µM, 13.4 µM and more than 25 µM.
Take `Cc1ccc(C(=O)Nc2ccc(S(=O)(=O)O)c3cc(S(=O)(=O)O)cc(S(=O)(=O)O)c23)cc1NC(=O)c1cccc(NC(=O)Nc2cccc(C(=O)Nc3cc(C(=O)Nc4ccc(S(=O)(=O)O)c5cc(S(=O)(=O)O)cc(S(=O)(=O)O)c45)ccc3C)c2)c1` [SURAMIN]: the figures for the IC50 with Trypanosoma brucei and against Cathepsin B were 0.13 µM and more than 30 µM, respectively.
For `N#Cc1nc(NCc2ccc(Cl)c(Cl)c2)c2ncn(CCO)c2n1`, the half-inhibitory concentration (IC50) in the assay with Trypanosoma brucei was 0.6 µM; against Cathepsin B, more than 30 µM; against Procathepsin L it was 0.3 µM; in assay [1], 1.4 µM.
Take `N=C(N)c1ccc(/N=N/Nc2ccc(C(=N)N)cc2)cc1` [DIMINAZENE]: the IC50 was 0.02 µM with Trypanosoma brucei and more than 30 µM on Cathepsin B.
With `N#Cc1nc(NCc2ccc(Cl)cc2)c2ncn(Cc3cccnc3)c2n1`, the IC50 in the assay on Trypanosoma brucei is 0.5 µM; on Cathepsin B it was more than 30 µM; against Procathepsin L, more than 30 µM; in assay [1], more than 25 µM.
For `N#Cc1nc(NCc2ccc(Cl)cc2)c2ncn(Cc3cccc(C(F)(F)F)c3)c2n1`, the IC50 with Trypanosoma brucei is 0.34 µM; on Cathepsin B it was more than 30 µM; on Procathepsin L it was more than 30 µM; in assay [1], more than 25 µM.
With `N#Cc1nc(NCc2ccc(Cl)cc2)c2ncn(C3CCCC3)c2n1`, the IC50 was 1.2 µM with Trypanosoma brucei, more than 30 µM against Cathepsin B, 13.5 µM against Procathepsin L and 19 µM in assay [1].
`N#Cc1nc(NCc2ccc(Cl)c(Cl)c2)c2ncn(CCCO)c2n1`: the IC50 in the assay on Trypanosoma brucei turned out to be 0.11 µM; at Procathepsin L, 0.3 µM; in assay [1], 0.27 µM.
On to `N#Cc1nc(NCc2ccc(Cl)cc2)c2ncn(CCCO)c2n1`, for which the IC50 with Trypanosoma brucei is 0.31 µM; at Procathepsin L it was 0.61 µM; in assay [1], 0.57 µM.

Broadly, the IC50 is the concentration at which inhibition is half-maximal. For orientation: EC50 means the midpoint of the concentration-response curve. A lower EC50 goes with higher potency in that assay.
